Assay [1] has as its target T1, Tyrosine-protein phosphatase non-receptor type 1 (Homo sapiens, UniProt P18031).
T1 sequence (P18031 whole entry): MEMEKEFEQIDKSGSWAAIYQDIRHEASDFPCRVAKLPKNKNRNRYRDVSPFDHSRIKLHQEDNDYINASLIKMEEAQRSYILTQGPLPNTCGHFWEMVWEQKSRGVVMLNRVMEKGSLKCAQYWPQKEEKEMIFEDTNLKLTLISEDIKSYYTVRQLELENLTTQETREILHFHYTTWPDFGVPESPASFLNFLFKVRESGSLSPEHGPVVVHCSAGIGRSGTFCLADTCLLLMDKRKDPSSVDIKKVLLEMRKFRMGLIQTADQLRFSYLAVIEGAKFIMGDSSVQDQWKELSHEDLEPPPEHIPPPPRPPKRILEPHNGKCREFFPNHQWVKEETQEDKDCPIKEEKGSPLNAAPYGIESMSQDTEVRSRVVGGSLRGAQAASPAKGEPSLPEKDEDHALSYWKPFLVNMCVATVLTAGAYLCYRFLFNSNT
Description: Inhibition of PTP1B.

Assay [2] deals with Mus musculus. As to the kind of experiment: Hypoglycemic activity in high fat diet-induced obese C57BL/6J Jms Slc mouse model assessed as triglyceride level at 143 mg/kg/day, po for 4 weeks administered with high fat diet followed by 5 days recovery period on their own high fat diet with drug (Rvb= 124 +/- 16 mg/dL). The format is functional. An outline of the steps:
(§1)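 HFD-obese mice (8 wk HFD) received HFD with drug in the diet (2.0 g/kg diet) for 4 wk, then continued 5 d on their diets. After an overnight fast and anesthesia, blood was taken by cardiac puncture. Serum triglyceride and total cholesterol were measured by enzymatic kits, and NEFA by a half-micro test kit. Mean ± SD, n = 8/group; one-way ANOVA.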

Assay [3] is described as follows: Selectivity for PTP1B over TC-PTP.
Assay [4] addresses Receptor-type tyrosine-protein phosphatase F (Homo sapiens, UniProt P10586). As to the kind of experiment: Inhibition of membrane proximal catalytic domain of LAR. An outline of the steps: (§2)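 Phosphatase activity was measured as p-nitrophenyl phosphate hydrolysis (2 mM pNPP in the reaction) over a range of inhibitor concentrations to derive IC50. Conditions were identical for all enzymes except enzyme level: PTP1B 40 nM, E. coli-expressed SHP-1 catalytic domain 100 nM, E. coli-expressed YPTP1 15 nM, LAR-D1 and TC-PTP 33 units/mL. Ki was calculated as IC50 = Ki(1+[S]/KM). Mean ± SD of two or more experiments.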

Assay [5] in a line: Selectivity for PTP1B over yeast PTP1.
Assay [6] relates to Mus musculus. Description: Antiobesity activity in high fat diet-induced obese C57BL/6J Jms Slc mouse model assessed as retroperitoneal fat at 143 mg/kg/day, po for 4 weeks administered with high fat diet followed by 5 days recovery period on their own high fat diet with drug (Rvb= 0.69 +/- 0.06 g). The format is functional. The method, boiled down:
(§3)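 Obesity was induced by HFD (45% kcal fat) for 8 wk, followed by 4 wk of HFD or HFD with drug in the diet (2.0 g/kg diet). After the glucose tolerance test, mice stayed on their diets for 5 d more and were fasted overnight. Epididymal and retroperitoneal fat pads were excised and weighed. Significance versus HFD by one-way ANOVA.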

The test system of assay [7] is Mus musculus. As to the kind of experiment: Hypoglycemic activity in high fat diet-induced obese C57BL/6J Jms Slc mouse model at 143 mg/kg/day, po for 4 weeks administered with high fat diet by glucose tolerance test. The format is functional, organism-based. The method, boiled down: (§4)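 After 8 wk of HFD and 4 wk of HFD with drug in the diet (2.0 g/kg diet), mice were fasted 6 h. Fasting blood glucose was taken at 0 min, glucose was then injected intraperitoneally, and tail blood was sampled at timed intervals up to 120 min.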

Assay [8] has as its system Mus musculus. As to the kind of experiment: Antiobesity activity in high fat diet-induced obese C57BL/6J Jms Slc mouse model assessed as decrease in body weight gain per kilocalories of food intake at 143 mg/kg/day, po for 4 weeks administered with high fat diet. The format is functional. Further details: scale not given: the % may be the effect or the level left. An outline of the steps: (§5)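 Male C57BL/6J Jms Slc mice were acclimatized 1 wk on low-fat diet (10% kcal fat), then fed high-fat diet (45% kcal fat) ad libitum for 8 wk. They were split into groups of equal mean body weight and given HFD or HFD with drug mixed into the food (2.0 g/kg diet; DMSO plus 1% aqueous polyglycerol fatty acid ester) for 4 wk. Read-outs: weight gain and feed efficiency (weight gain/kcal ×100).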

A short description of assay [9]: Inhibition of yeast PTP1. Further details: species or system Saccharomyces cerevisiae. The method, boiled down: as §2
In assay [10] the target is T2, Tyrosine-protein phosphatase non-receptor type 2 (Homo sapiens, UniProt P17706).
T2 sequence (P17706 whole entry): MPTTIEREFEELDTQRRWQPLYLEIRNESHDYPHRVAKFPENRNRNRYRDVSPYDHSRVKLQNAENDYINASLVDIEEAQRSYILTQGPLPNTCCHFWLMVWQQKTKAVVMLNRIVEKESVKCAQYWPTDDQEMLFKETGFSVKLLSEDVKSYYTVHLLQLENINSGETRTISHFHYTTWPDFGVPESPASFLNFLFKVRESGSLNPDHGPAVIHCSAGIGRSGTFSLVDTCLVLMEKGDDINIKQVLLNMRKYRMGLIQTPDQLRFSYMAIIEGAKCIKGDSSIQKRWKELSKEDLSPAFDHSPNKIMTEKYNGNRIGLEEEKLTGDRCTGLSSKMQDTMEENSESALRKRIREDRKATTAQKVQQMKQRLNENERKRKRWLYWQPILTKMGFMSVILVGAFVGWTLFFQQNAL
As to the kind of experiment: Inhibition of TC-PTP. The method, boiled down: as §2

Assay [11] relates to Mus musculus. Description: Hypoglycemic activity in high fat diet-induced obese C57BL/6J Jms Slc mouse model assessed as non-esterified free fatty acid level at 143 mg/kg/day, po for 4 weeks administered with high fat diet followed by 5 days recovery period on their own high fat diet with drug (Rvb= 0.71 +/- 0.22 mM). In kind it is functional. The method, boiled down:
as §1

Assay [12] has as its system Mus musculus. Description: Antiobesity activity in high fat diet-induced obese C57BL/6J Jms Slc mouse model assessed as epididymal fat at 143 mg/kg/day, po for 4 weeks administered with high fat diet followed by 5 days recovery period on their own high fat diet with drug (Rvb= 1.87 +/- 0.08 g). In kind it is functional. The method, boiled down: as §3
Assay [13] is described as follows: Inhibition of Yersinia YOP. The method, boiled down: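 Purchased YOP enzyme at 50 units (manufacturer's definition)/mL, with p-nitrophenyl phosphate substrate at 2 mM in the reaction mixture. pNPP hydrolase activity was measured across a range of inhibitor concentrations to derive IC50. Ki was obtained from IC50 = Ki(1 + [S]/KM). Values are mean and SD of two or more experiments.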

Assay [14] deals with Mus musculus. Description: Hypoglycemic activity in high fat diet-induced obese C57BL/6J Jms Slc mouse model assessed as reduction in fasting blood glucose level at 143 mg/kg/day, po for 4 weeks administered with high fat diet measured after 6 hrs of fasting. In kind it is functional, organism-based. An outline of the steps: as §4
Assay [15] in a line: Selectivity for PTP1B over membrane proximal catalytic domain of LAR.
Assay [16] deals with Mus musculus. As to the kind of experiment: Antiobesity activity in high fat diet-induced obese C57BL/6J Jms Slc mouse model assessed as body weight gain at 143 mg/kg/day, po for 4 weeks administered with high fat diet (Rvb= 4.88 +/- 0.46 g). In kind it is functional. An outline of the steps:
as §5

For assay [17], the system named is Mus musculus. Description: Hypoglycemic activity in high fat diet-induced obese C57BL/6J Jms Slc mouse model assessed as total cholesterol level at 143 mg/kg/day, po for 4 weeks administered with high fat diet followed by 5 days recovery period on their own high fat diet with drug (Rvb= 152 +/- 6 mg/dL). The format is functional. An outline of the steps:
as §1

Assay [18] concerns the target Tyrosine-protein phosphatase non-receptor type 6 (Homo sapiens, UniProt P29350). As to the kind of experiment: Inhibition of SHP1 catalytic domain expressed in Escherichia coli. An outline of the steps:
as §2

The source made the active and inactive calls. The calls are words filed in the database; no cut-off is given here. Where only a bound is given, the exact number is not on record here.

Chain of Tyrosine-protein phosphatase non-receptor type 6 (P29350 whole entry, the tested form may be a part): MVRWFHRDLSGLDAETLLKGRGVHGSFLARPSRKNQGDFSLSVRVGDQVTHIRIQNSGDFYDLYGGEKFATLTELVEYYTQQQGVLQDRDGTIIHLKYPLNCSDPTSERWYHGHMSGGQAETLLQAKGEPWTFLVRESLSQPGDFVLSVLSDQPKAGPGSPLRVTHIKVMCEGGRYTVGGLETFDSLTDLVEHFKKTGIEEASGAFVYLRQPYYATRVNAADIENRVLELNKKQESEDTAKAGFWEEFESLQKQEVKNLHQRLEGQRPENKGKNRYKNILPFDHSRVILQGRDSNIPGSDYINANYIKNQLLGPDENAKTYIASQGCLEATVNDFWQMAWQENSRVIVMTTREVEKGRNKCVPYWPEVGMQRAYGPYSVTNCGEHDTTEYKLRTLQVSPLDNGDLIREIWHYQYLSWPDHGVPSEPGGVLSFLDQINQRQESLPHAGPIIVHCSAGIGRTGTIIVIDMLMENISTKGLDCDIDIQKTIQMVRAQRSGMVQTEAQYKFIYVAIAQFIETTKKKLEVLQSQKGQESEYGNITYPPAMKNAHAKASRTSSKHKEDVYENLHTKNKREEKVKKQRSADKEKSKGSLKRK
Chain of Receptor-type tyrosine-protein phosphatase F (P10586 whole entry, the tested form may be a part): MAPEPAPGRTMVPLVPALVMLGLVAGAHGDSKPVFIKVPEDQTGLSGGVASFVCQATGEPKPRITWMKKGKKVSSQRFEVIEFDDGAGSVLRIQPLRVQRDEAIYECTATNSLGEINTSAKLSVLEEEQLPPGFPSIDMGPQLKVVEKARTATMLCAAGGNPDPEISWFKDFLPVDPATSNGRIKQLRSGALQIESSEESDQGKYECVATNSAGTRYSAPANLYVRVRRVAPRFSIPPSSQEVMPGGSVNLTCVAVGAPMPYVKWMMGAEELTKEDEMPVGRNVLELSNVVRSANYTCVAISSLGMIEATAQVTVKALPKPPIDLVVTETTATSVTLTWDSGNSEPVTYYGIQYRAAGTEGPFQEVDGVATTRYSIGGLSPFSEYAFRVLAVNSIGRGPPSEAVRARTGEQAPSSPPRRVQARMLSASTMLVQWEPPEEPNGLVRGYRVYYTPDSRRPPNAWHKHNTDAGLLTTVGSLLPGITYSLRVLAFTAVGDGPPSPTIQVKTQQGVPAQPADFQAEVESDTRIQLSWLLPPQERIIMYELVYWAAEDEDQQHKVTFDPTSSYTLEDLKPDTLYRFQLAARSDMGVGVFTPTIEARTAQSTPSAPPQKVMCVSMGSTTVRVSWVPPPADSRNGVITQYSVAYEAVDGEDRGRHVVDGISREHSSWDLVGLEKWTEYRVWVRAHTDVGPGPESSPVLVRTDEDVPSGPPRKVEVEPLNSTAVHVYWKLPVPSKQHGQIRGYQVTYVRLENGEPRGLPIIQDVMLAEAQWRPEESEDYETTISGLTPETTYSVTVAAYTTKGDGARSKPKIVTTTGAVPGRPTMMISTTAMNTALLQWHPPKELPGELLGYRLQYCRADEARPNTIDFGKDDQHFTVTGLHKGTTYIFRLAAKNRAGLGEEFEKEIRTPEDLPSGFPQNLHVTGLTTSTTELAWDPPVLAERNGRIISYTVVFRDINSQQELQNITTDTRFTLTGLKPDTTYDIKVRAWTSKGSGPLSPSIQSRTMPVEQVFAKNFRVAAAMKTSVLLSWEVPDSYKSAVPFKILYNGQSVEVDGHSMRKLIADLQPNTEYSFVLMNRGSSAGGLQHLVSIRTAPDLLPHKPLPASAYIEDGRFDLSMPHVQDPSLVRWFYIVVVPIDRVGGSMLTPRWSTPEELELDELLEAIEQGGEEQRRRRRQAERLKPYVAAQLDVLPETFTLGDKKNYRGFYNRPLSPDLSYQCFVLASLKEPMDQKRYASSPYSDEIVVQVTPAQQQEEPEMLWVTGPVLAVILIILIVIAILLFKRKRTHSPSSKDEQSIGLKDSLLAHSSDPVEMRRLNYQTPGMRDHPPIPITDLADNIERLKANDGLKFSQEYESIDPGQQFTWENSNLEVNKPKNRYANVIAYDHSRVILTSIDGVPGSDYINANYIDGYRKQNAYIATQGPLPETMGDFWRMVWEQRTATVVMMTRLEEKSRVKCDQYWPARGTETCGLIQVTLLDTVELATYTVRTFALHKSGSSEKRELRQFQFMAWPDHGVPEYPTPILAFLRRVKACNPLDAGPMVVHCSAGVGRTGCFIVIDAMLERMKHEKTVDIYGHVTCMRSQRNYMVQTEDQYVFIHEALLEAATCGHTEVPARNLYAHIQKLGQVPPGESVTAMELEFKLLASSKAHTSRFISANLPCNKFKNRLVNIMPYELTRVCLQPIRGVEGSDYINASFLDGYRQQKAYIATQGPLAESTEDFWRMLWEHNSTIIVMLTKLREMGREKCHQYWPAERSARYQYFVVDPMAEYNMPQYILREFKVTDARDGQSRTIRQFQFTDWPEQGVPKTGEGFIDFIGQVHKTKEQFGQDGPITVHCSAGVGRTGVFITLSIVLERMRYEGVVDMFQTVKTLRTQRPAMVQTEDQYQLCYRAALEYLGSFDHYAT

With `O=C1NC(=O)/C(=C/c2cc(Br)ccc2OCc2ccc(F)cc2)S1`, in [1], half-maximal inhibition (IC50) required 23 µM.

As to `O=C1NC(=O)/C(=C/c2ccc(OCc3ccc(C(F)(F)F)cc3)cc2)S1`, 14 µM corresponded to half-maximal inhibition in assay [1] (IC50).

As for `O=C1NC(=O)/C(=C/c2ccc(OCc3ccccc3)cc2)S1`, in assay [1], the IC50 was found to be 64 µM.

Take `O=C1NC(=O)/C(=C/c2ccc(OCc3ccc(C(F)(F)F)cc3)c(Br)c2)S1`: the midpoint of inhibition in [1], the IC50, lay at 5 µM.

For `CCc1ccc(CCOc2ccc(CC3SC(=O)NC3=O)cc2)nc1` (stereo unspecified) [PIOGLITAZONE], the IC50 in assay [1] was 220 µM.

In assay [1], `O=C1NC(=O)/C(=C/c2ccc(OCc3ccc(C(F)(F)F)cc3)c(-c3ccccc3)c2)S1` returned an IC50 of 6 µM.

Consider `O=C1NC(=O)/C(=C/c2cc(Br)ccc2OCc2cc(C(F)(F)F)cc(C(F)(F)F)c2)S1`, for which the Activity was found to be 78 mg/dL in assay [2]; 0.42 g in assay [6]; 0.68% in assay [8]; 0.22 mM in assay [11]; 1.27 g in assay [12]; 2.16 g in [16]. In addition, the Activity in assay [17] came out at 125 mg/dL. For the same molecule, the fold change (FC) is 2.2 in assay [3], 3.7 in assay [5] and greater than 20 in assay [15]. Besides, the IC50 was 5 µM in [1]; greater than 100 µM in assay [4]; 18 µM in assay [9]; 16 µM in assay [10]; 6 µM in assay [13]; 5.8 µM in [18]. For the same molecule, the Ki in [1] is 2.1 µM; in assay [9] it was 7.7 µM; in assay [10], 4.5 µM; in [18], 2.2 µM. The outcome in assay [7] was Active. In addition, the result in assay [14] was inactive.

In turn, `O=C1NC(=O)/C(=C/c2ccc(OCc3ccccc3)c(Br)c2)S1` showed an IC50 in assay [1] of 15 µM.

The molecule `O=C1NC(=O)/C(=C/c2cc(Br)ccc2OCc2ccccc2)S1` came in with an IC50 in [1] of 9 µM.

Take `O=C1NC(=O)/C(=C/c2cc(Br)ccc2OCc2cccc(C(F)(F)F)c2)S1`: 8 µM corresponded to half-maximal inhibition in [1] (IC50).

For `O=C1NC(=O)/C(=C/c2cc(F)ccc2OCc2cc(C(F)(F)F)cc(C(F)(F)F)c2)S1`, in [1], it took 8 µM to reach half-maximal inhibition (IC50).

`O=C1NC(=O)/C(=C/c2ccc(OCc3ccccc3)c(-c3ccccc3)c2)S1` came in with an IC50 in assay [1] of 9 µM.

The molecule `Cc1c(C)c2c(c(C)c1O)CCC(C)(COc1ccc(CC3SC(=O)NC3=O)cc1)O2` (stereo unspecified) [TROGLITAZONE] displayed an IC50 in [1] of 55 µM.

In turn, `O=C1NC(=O)/C(=C/c2ccc(OCc3ccc(F)cc3)cc2)S1` registered a concentration for half-maximal inhibition (IC50) in assay [1] of 68 µM.

As for `O=C1NC(=O)/C(=C/c2cc(F)ccc2OCc2ccc(C(F)(F)F)cc2)S1`, the IC50 in [1] was 15 µM.

On to `O=C1NC(=O)/C(=C/c2cc(Br)ccc2OCc2ccccc2C(F)(F)F)S1`, for which, in assay [1], it took 8 µM to reach half-maximal inhibition (IC50).

Regarding `O=C1NC(=O)/C(=C/c2ccc(OCc3ccc(F)cc3)c(Br)c2)S1`, in [1], the IC50 came to 11 µM.

As for `CN(CCOc1ccc(CC2SC(=O)NC2=O)cc1)c1ccccn1` (stereo unspecified) [ROSIGLITAZONE], in assay [1], inhibition was half-maximal at 400 µM (IC50).

As to `O=C1NC(=O)/C(=C/c2cc(-c3ccccc3)ccc2OCc2ccccc2)S1`, the IC50 in assay [1] is 16 µM.

`O=C1NC(=O)/C(=C/c2cc(Br)ccc2OCc2ccc(C(F)(F)F)cc2)S1`: in assay [1], the IC50 stood at 8 µM.

Broadly, the IC50 is the concentration that inhibits the measured activity by half. Usually Ki stands for the dissociation constant of the complex between target and ligand, obtained from inhibition or displacement.
